Calls of active or inactive are those of the source. No cut-off for these calls is given here.
Key:
[1] = molecular target: CCR5/mu opioid receptor complex (Homo sapiens) (UniProt P51681+P35372); details: 100 nM
[2] = molecular target: T1, C-C chemokine receptor type 5 (Homo sapiens, UniProt P51681); assay: Antagonist activity at CCR5 in Gqi5 transfected human MOLT4 cells assessed as inhibition of RANTES-stimulated Ca2+ influx preincubated for 15 mins followed by […]; format: functional, cell-based, MOLT-4
Procedure, shortened: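 CCR5-MOLT-4 cells transfected with chimeric […]. Inhibition of RANTES-stimulated Ca2+ flux was measured. IC50 is the mean ± S.E.M. of three independent experiments.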
Target sequence in this assay (P51681 whole entry): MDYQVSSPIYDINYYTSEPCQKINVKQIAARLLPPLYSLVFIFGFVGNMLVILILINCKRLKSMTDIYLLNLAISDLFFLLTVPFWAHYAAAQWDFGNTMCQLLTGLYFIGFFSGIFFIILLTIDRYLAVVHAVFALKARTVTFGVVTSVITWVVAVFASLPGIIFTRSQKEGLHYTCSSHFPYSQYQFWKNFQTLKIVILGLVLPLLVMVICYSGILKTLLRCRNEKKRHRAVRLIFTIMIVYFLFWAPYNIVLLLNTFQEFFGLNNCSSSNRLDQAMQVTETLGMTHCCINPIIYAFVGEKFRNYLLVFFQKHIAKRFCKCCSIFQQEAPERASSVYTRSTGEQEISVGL

[3] = molecular target: T2, Mu-type opioid receptor (Homo sapiens, UniProt P35372); assay: Agonist activity at human mu opioid receptor expressed in Gqi5 transfected CHO cells after 15 mins; format: cell-based
Procedure, shortened: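 hMOR-expressing CHO cells transfected with chimeric […] were tested for direct Ca2+ mobilization (agonist mode).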

[4] = molecular target: T1, C-C chemokine receptor type 5; assay: Agonist activity at CCR5 in Gqi5 transfected human MOLT4 cells after 15 mins; format: cell-based; details: MOLT-4
Procedure, shortened: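 Ca2+ mobilization, agonist mode, in CCR5-MOLT-4 cells transfected with chimeric […]. Intracellular Ca2+ flux was read directly, with no agonist challenge.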
Target sequence in this assay (P51681 whole entry, looked up): as the sequence (P51681 whole entry) above

[5] = Cytotoxicity against human astrocytes assessed as cell viability at 100 nM by AOPI staining-based fluorescence assay; details: astrocyte, 0.1 µM
Procedure, shortened: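 Astroglial cell viability after exposure at 100 nM, assessed by dual green/red fluorescence labeling with AOPI.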

[6] = molecular target: T2, Mu-type opioid receptor; assay: Displacement of [3H]-naloxone from human mu opioid receptor expressed in CHO cells after 1 hr; format: cell-based
Procedure, shortened: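 Competitive binding in hMOR-expressing CHO cells with [3H]naloxone as radioligand. Ki is the mean ± S.E.M. of three independent experiments.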

[7] = molecular target: T2, Mu-type opioid receptor; assay: Antagonist activity at human mu opioid receptor expressed in Gqi5 transfected CHO cells assessed as inhibition of DAMGO-stimulated Ca2+ influx preincubated for 15 mins followed by DAMGO challenge; format: functional, cell-based
Procedure, shortened: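 hMOR-CHO cells transfected with chimeric […]. Inhibition of DAMGO-stimulated Ca2+ flux was measured. IC50 is the mean ± S.E.M. of three independent experiments.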

[8] = molecular target: C-C chemokine receptor type 5 (Macaca mulatta, UniProt P61813); assay: Displacement of [125I]-MIP-1alpha from CCR5 in rhesus monkey Chem-1 cell membranes after 120 mins by liquid scintillation counting analysis
[9] = species on record: Homo sapiens; assay: Binding affinity to CCR5/MOR in human astrocytes assessed as inhibition of R5 HIV-1 SF162 infection by measuring Tat protein expression at 1.5 uM preincubated for 30 to 60 mins followed by viral infection measured after 18 hrs by luciferase reporter gene assay; format: cell-based
Procedure, shortened: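 Human astrocytes infected with R5 HIV-1 SF162. Infectivity was read as relative Tat protein expression by luciferase-based assay at 18 h post-infection. Tested at 1.5 μM after an initial dose-response study. Values are from three independent experiments, compared against uninfected and infected controls.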

T2 sequence (P35372 whole entry): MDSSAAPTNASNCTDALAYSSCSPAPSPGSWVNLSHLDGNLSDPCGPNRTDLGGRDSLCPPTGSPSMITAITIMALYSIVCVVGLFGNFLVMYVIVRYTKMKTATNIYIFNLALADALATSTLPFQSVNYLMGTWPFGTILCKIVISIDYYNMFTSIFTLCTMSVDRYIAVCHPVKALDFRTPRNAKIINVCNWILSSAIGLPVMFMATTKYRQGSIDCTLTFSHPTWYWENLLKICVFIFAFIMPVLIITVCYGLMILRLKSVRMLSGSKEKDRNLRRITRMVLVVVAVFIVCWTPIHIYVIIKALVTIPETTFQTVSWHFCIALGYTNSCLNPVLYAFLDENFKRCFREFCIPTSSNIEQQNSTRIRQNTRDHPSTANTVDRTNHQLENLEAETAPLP
Chain of CCR5/mu opioid receptor complex (Homo sapiens) (P35372 whole entry, looked up): as the sequence (P35372 whole entry) above
Chain of CCR5/mu opioid receptor complex (Homo sapiens) (P51681 whole entry, looked up): as the sequence (P51681 whole entry) above

## Cc1nnc(C(C)C)n1[C@H]1C[C@H]2CC[C@@H](C1)N2CC[C@H](NC(=O)C1CCC(F)(F)CC1)c1ccccc1
[1]
  inhibition: Active

## CNC(=O)COCC(=O)Nc1ccc([C@H](CCN2C3CCC2CC(n2c(C)nnc2C(C)C)C3)NC(=O)C2CCC(F)(F)CC2)cc1 (some centres undefined)
[2]
  IC50: 7910 nM

## Cc1nnc(C(C)C)n1C1CC2CCC(C1)N2CC[C@H](NC(=O)C1CCC(F)(F)CC1)c1ccc(NC(=O)COCC(=O)NCCCCCCCNC(=O)COCC(=O)N[C@@H]2CC[C@@]3(O)[C@H]4Cc5ccc(O)c6c5[C@@]3(CCN4CC3CC3)[C@H]2O6)cc1 (some centres undefined)
[3]
  Activity: inactive
[4]
  Activity: inactive
[5]
  Activity: Non-toxic

## CNC(=O)COCC(=O)NCCCCCCCNC(=O)COCC(=O)N[C@@H]1CC[C@@]2(O)[C@H]3Cc4ccc(O)c5c4[C@@]2(CCN3CC2CC2)[C@H]1O5
[3]
  Activity: inactive
[6]
  Ki: 9.2 nM
[7]
  IC50: 37.8 nM

## Cc1nnc(C(C)C)n1C1CC2CCC(C1)N2CC[C@H](NC(=O)C1CCC(F)(F)CC1)c1ccc(N)cc1 (some centres undefined)
[8]
  Ki: 15.3 nM
[2]
  IC50: 14.2 nM

## Cc1nnc(C(C)C)n1C1CC2CCC(C1)N2CC[C@H](NC(=O)C1CCC(F)(F)CC1)c1ccc(NC(=O)OC(C)(C)C)cc1 (some centres undefined)
[2]
  IC50: 1570 nM

## O=C1CC[C@@]2(O)[C@H]3Cc4ccc(O)c5c4[C@@]2(CCN3CC2CC2)[C@H]1O5
[9]
  inhibition: inactive

## CNC(=O)COCC(=O)NCCCCCCCNC(=O)COCC(=O)Nc1ccc([C@H](CCN2C3CCC2CC(n2c(C)nnc2C(C)C)C3)NC(=O)C2CCC(F)(F)CC2)cc1 (some centres undefined)
[8]
  Ki: 151 nM
[2]
  IC50: 622 nM
